Test results published in paper PMC3689578 (Integrative biology : quantitative biosciences from nano to …, 2012).
Like-named read-outs stand apart in the source and are kept apart here.

Columns and labels:
human atheromas = assay: Ex vivo incubation of human carotid endarterectomy specimens
Procedure, shortened: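 Fresh carotid endarterectomy specimens from five patients, held on ice, embedded in 0.5% agarose, cut into 2 mm slices. Slices from the same specimen incubated 1 h in 10 μmol L−1 Cy5-labelled cleavable or control probe; two sections also with 110 or 220 μmol L−1 argatroban. Fluorescence measured on cryosections, background-subtracted. Slices homogenised in SDS sample buffer, centrifuged, supernatant run on gel. Paired t-test.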

Active thrombin in serum [1] = molecular target: T1, Active thrombin in serum (Mus musculus, UniProt P19221); assay: biochemical; conditions: read-out: inhibition of DPRSFL–ACPP proteolysis by serum
thrombin [2] = molecular target: T2, thrombin (Homo sapiens, UniProt P00734); assay: Enzyme cleavage by purified thrombin; assay type: biochemical
atherosclerotic plaques [3] = assay: Aorta and plaque fluorescence sorted by histologic group; assay type: in vivo, mice
Active thrombin in serum [4] = molecular target: T1, Active thrombin in serum
[5] = molecular target: activated protein C (APC) (Homo sapiens, UniProt P04070); assay: Enzyme cleavage by activated protein C; assay type: biochemical; conditions: 5 μmol L^−1 peptide, 50 nmol L^−1 enzyme
Sequence of activated protein C (APC) (P04070 212-461 limits assumed): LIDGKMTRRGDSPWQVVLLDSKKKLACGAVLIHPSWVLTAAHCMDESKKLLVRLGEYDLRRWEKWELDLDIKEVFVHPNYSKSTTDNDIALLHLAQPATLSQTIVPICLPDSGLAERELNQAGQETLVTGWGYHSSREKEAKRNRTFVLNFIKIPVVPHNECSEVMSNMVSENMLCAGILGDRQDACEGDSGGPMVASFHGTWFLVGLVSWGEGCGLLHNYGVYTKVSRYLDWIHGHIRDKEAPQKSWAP
Sequence of activated protein C (APC) (P04070 43-197 limits assumed): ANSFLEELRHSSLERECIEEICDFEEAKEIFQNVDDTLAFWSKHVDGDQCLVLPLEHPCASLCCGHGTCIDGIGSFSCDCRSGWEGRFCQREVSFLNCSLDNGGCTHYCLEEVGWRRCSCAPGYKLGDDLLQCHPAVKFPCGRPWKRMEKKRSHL

[6] = tested on: clots at the end of the amputated tail tips; assay: In vivo clot imaging after tail amputation; parameters: species or system wildtype FVB mice; conditions: 10 nanomoles iv, 24 hours, p = 0.045
Procedure, shortened: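 Wildtype FVB mouse tails clipped 2.5 mm from the tip. 20 min later, 10 nanomoles cleavable or control probe given i.v. At 24 h, under ketamine/midazolam (80, 5 mg kg−1), tail-tip clots imaged by fluorescence dissecting microscope (ex 620/60, em 700/75). Intensity quantified from images.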

plasmin = plasmin (Homo sapiens, UniProt P00747); assay: Enzyme cleavage by plasmin; assay type: biochemical; conditions: 5 μmol L^−1 peptide, 50 nmol L^−1 enzyme
Sequence of plasmin (P00747 581-810 limits assumed, species assumed): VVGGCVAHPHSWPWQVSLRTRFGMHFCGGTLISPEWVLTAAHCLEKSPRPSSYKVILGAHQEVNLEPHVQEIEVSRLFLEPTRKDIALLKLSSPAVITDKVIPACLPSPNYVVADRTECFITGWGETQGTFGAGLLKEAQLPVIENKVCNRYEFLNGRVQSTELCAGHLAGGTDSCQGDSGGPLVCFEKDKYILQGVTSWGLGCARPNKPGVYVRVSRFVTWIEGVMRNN
Sequence of plasmin (P00747 97-580 limits assumed, species assumed): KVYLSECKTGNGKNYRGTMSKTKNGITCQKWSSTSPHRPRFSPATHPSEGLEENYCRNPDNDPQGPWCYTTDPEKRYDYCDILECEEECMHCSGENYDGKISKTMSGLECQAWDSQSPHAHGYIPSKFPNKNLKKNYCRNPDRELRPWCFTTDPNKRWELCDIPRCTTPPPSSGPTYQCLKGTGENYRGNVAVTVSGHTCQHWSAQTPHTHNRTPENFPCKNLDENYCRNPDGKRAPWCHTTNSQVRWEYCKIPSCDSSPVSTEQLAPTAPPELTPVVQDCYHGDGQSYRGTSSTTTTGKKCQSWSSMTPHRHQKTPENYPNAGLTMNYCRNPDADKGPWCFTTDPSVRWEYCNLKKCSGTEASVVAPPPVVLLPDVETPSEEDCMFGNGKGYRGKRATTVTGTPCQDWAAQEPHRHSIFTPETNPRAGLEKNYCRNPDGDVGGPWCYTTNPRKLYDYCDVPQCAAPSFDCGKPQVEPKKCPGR

atherosclerotic plaques [7] = assay: Distribution of fluorescence within sectioned plaques; assay type: in vivo, LDLR−/− mice; conditions: 15 plaques, n = 5 mice, p = 0.023 paired t-test
[8] = parameters: species or system mice; conditions: mouse, in vivo, iv
cathepsin G = molecular target: T3, cathepsin G (Homo sapiens, UniProt P08311); assay: Enzyme cleavage by cathepsin G; assay type: biochemical; conditions: 5 μmol L^−1 peptide, 50 nmol L^−1 enzyme
T3 sequence (P08311 21-255): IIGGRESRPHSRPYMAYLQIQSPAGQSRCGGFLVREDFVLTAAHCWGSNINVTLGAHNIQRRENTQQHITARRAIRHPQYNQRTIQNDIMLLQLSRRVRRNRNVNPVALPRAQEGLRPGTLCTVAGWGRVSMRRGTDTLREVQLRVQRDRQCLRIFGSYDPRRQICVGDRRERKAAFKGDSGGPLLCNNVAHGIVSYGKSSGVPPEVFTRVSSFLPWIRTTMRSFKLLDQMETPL

thrombin [9] = molecular target: T2, thrombin; assay: Determination of kcat/Km with thrombin; assay type: biochemical
Procedure, shortened: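 Thrombin at 50 nmol L−1 with seven substrate concentrations from 1 to 30 μmol L−1, sampled at 5, 15, 30 and 60 min. Reactions stopped with SDS sample buffer and run on tricine gels. Percent cleavage = (lower band − background)/(lower + upper band − 2×background), uncleaved-substrate value subtracted. Percent × starting concentration gives product. Velocity is the slope of the linear product-versus-time segment. Km and kcat come from the Lineweaver–Burke intercept and slope.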

factor XIIa = molecular target: T4, factor XIIa (Homo sapiens, UniProt P00748); assay: Enzyme cleavage by factor XIIa; assay type: biochemical; conditions: 5 μmol L^−1 peptide, 50 nmol L^−1 enzyme
T4 sequence (P00748 373-615 limits assumed): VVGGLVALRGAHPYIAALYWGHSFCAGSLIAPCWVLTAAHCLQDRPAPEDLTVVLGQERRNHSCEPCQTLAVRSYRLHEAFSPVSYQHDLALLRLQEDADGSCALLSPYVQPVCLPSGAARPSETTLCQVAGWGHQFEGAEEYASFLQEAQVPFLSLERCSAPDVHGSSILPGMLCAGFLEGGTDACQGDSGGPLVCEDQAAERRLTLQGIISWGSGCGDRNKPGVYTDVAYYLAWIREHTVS

factor XIa = factor XIa (Homo sapiens, UniProt P03951); assay: Enzyme cleavage by factor XIa; assay type: biochemical; conditions: 5 μmol L^−1 peptide, 50 nmol L^−1 enzyme
Sequence of factor XIa (P03951 388-625 limits assumed): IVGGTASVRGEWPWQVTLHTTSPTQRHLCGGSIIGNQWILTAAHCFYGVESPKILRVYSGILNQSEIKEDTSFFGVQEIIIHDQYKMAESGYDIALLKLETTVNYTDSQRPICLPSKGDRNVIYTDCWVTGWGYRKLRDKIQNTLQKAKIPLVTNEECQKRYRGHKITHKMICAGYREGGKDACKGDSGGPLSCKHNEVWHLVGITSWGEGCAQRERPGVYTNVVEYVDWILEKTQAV
Sequence of factor XIa (P03951 19-387 limits assumed): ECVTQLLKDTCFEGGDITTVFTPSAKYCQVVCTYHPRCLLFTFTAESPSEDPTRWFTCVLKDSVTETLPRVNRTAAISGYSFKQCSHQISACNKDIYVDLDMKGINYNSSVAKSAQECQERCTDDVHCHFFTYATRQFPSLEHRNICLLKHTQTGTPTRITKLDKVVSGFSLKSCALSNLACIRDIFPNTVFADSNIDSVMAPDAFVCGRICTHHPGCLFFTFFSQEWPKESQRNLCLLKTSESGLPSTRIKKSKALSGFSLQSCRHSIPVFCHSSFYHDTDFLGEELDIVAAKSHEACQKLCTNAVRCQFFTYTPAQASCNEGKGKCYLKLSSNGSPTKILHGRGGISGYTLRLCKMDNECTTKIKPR

factor Xa = factor Xa (Bos taurus, UniProt P00743); assay: Enzyme cleavage by factor Xa; assay type: biochemical; conditions: 5 μmol L^−1 peptide, 50 nmol L^−1 enzyme
Sequence of factor Xa (P00743 234-492 limits assumed): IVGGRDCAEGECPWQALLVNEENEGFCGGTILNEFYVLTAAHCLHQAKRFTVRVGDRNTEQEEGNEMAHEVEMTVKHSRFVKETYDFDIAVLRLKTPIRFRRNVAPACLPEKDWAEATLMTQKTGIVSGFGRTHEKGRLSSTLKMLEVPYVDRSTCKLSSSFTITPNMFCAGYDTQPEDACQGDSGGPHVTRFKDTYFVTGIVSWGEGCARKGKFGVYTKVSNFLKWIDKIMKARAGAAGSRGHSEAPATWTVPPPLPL
Sequence of factor Xa (P00743 41-180 limits assumed): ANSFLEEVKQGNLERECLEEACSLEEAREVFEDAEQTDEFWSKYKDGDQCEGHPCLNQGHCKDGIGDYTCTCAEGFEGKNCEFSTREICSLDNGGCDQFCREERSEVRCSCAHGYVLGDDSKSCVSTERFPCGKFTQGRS

neutrophil elastase = molecular target: T5, neutrophil elastase (Homo sapiens, UniProt P08246); assay: Enzyme cleavage by neutrophil elastase; assay type: biochemical; conditions: 5 μmol L^−1 peptide, 50 nmol L^−1 enzyme
T5 sequence (P08246 30-267): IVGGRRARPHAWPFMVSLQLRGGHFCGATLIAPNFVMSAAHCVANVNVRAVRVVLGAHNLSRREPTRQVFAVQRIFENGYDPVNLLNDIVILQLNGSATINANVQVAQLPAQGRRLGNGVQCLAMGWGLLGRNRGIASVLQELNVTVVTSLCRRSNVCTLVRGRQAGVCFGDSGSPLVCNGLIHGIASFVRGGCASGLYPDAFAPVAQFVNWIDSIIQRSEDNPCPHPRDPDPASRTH

trypsin = assay: Enzyme cleavage by trypsin; assay type: biochemical; conditions: 5 μmol L^−1 peptide, 50 nmol L^−1 enzyme
factor VIIa = molecular target: T6, factor VIIa (Homo sapiens, UniProt P08709); assay: Enzyme cleavage by factor VIIa; assay type: biochemical; conditions: 5 μmol L^−1 peptide, 50 nmol L^−1 enzyme
T6 sequence (P08709 213-466 limits assumed): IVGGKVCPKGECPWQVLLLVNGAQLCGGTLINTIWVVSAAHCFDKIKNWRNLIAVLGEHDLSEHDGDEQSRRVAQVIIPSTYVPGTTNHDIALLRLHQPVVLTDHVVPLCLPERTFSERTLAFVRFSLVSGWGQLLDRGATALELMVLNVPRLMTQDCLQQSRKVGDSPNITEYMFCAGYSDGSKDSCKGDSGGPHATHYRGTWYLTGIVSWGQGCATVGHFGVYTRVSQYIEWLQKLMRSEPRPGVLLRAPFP
T6 sequence (P08709 61-212 limits assumed): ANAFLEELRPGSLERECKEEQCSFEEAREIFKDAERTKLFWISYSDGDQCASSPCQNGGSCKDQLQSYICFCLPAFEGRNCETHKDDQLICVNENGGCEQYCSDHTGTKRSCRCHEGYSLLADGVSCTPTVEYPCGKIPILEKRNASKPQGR

atherosclerotic plaques [10] = assay: Imaging of carotid plaques after co-injection of two probes; assay type: in vivo, LDLR−/− mice; conditions: rhodamine-labelled DPRSFL–ACPP, two animals
Procedure, shortened: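 LDLR−/− mice (C57BL/6 background) fed 0.5% cholesterol diet for 1–2 years, given rhodamine-labelled test probe plus Cy5-labelled MMP-cleavable probe intravenously. At 6 h, under anaesthesia, the carotid was exposed and imaged by fluorescence dissecting microscope. Carotid bifurcation and aortic arch imaged postmortem (rhodamine ex 560/25, em 607/36; Cy5 ex 620/60, em 700/75). Tissue then frozen for histology.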

chymotrypsin = assay: Enzyme cleavage by chymotrypsin; assay type: biochemical; conditions: 5 μmol L^−1 peptide, 50 nmol L^−1 enzyme
thrombin [11] = molecular target: T2, thrombin; conditions: thrombin activity on native receptor; cited from earlier work
[12] = 50 nmol L^−1 thrombin, 1 to 30 μmol L^−1 peptide, 5-60 min, gel read-out

With `CC1CNc2c(cccc2S(=O)(=O)N[C@@H](CCCNC(=N)N)C(=O)N2CC[C@@H](C)C[C@@H]2C(=O)O)C1` (some centres unmarked) [argatroban, reference compound] the “reduction in fluorescence intensity relative to DPRSFL–ACPP alone” value (human atheromas; 110 or 220 μmol L^−1 argatroban, two atheroma specimens) was 76.6 ± 13.4%, the inhibition at 4 µg/mL (Active thrombin in serum [1]) was over 90% and the inhibition at 4 µg/mL (thrombin [2]; read-out: inhibition of DPRSFL–ACPP cleavage by thrombin) was over 90%.

In the case of “Suc-e8-O-DPRSFL-r9-c(Cy5 or rhodamine)-CONH2 [DPRSFL–ACPP]”, the “fluorescence intensity of individual plaques, Group 2” value (atherosclerotic plaques [3]; n = 3, p = 0.007 vs Group 1) is reported as 43.7 ± 7.5, the “whole aorta fluorescence per pixel, Group 2 (more advanced plaques)” value (atherosclerotic plaques [3]; n = 4, p = 0.02 vs Group 1) is reported as 24.4 ± 3.6 and the “fluorescence intensity of individual plaques, Group 1” value (atherosclerotic plaques [3]; n = 11) is reported as 17.0 ± 9.3. For the same molecule, the “whole aorta fluorescence per pixel, Group 1 (less advanced plaques)” value (atherosclerotic plaques [3]; n=12) was 7.8 ± 3.0, the cleavage by serum (Active thrombin in serum [4]) was “rapidly cleaved” and the “cleavage by APC” value [5] was “no cleavage”. For the same molecule, the “fold increase in clot fluorescence intensity compared to mPEG–ACPP” value [6] was 2.4 fold, the cleavage by plasmin (plasmin) was “able to cleave” and the “uptake in hypocellular (DAPI poor) region versus cellular rich exterior” value (atherosclerotic plaques [7]) was “statistically greater”. The “greater cleavage product retained compared to control ACPP” value (human atheromas; freshly resected human atheromas bathed in probe) was 63%, the “cleavage by human atheromas (gel electrophoresis of homogenates)” value (human atheromas; slices homogenized in SDS sample buffer after incubation) was “cleaved” and the whole blood half-life [8] was 17 ± 5 min. The “cleavage by cathepsin G” value (cathepsin G) was “no cleavage”, the Km (thrombin [9]; [12]) was 15 µM and the kcat (thrombin [9]; [12]) was 0.3 s⁻¹. For the same molecule, the kcat/Km (thrombin [9]; from kcat and Km) was 21000 M⁻¹ s⁻¹, the “cleavage by factor XIIa” value (factor XIIa) was “no cleavage” and the “cleavage by factor XIa” value (factor XIa) was “no cleavage”. The “cleavage by factor Xa” value (factor Xa) was “able to cleave”, the “cleavage by purified thrombin” value (thrombin [2]; 5 μmol L^−1 peptide, 50 nM thrombin, 20 min, 37 °C, triplicate) was “efficiently cleaved” and the “cleavage by neutrophil elastase” value (neutrophil elastase) was “no cleavage”. The cleavage by trypsin (trypsin) was “able to cleave”, the “cleavage by factor VIIa” value (factor VIIa) was “no cleavage” and the “uptake relative to co-injected Cy5–PLGLAG–ACPP within the same plaques” value (atherosclerotic plaques [10]) was “much higher”. The cleavage by chymotrypsin (chymotrypsin) was “able to cleave”.

B1: native PAR-1 receptor: native proteinase activated receptor 1, thrombin substrate (protein, UniProt P25116 42-425, looked up)
Proteinase-activated receptor …: SFLLRNPNDKYEPFWEDEEKNESGLTEYRLVSINKSSPLQKQLPAFISEDASGYLTSSWLTLFVPSVYTGVFVVSLPLNIMAIVVFILKMKVKKPAVVYMLHLATADVLFVSVLPFKISYYFSGSDWQFGSELCRFVTAAFYCNMYASILLMTVISIDRFLAVVYPMQSLSWRTLGRASFTCLAIWALAIAGVVPLLLKEQTIQVPGLNITTCHDVLNETLLEGYYAYYFSAFSAVFFFVPLIISTVCYVSIIRCLSSSAVANRSKKSRALFLSAAVFCIFIICFGPTNVLLIAHYSFLSHTSTTEAAYFAYLLCVCVSSISCCIDPLIYYYASSECQRYVYSILCCKESSDPSSYNSSGQLMASKMDTCSSNLNNSIYKKLLT
In the case of B1, the kcat/Km (thrombin [11]) is given as 7.6e+06 M⁻¹ s⁻¹.
